According to ChEMBL document CHEMBL3525985, “Regiospecificity and stereospecificity of human UDP-glucuronosyltransferases in the glucuronidation of estriol, 16-epiestriol, 17-epiestriol, and 13-epiestradiol” (Drug Metab Dispos, 2013):

Assays:
Type in all cases: ADME
[1] = tested on: Liver microsome; assay: Drug metabolism in human liver microsomes assessed as 17-epiestriol-17-glucuronide formation after 15 to 60 mins by Michaelis-Menten equation analysis in presence of UDPGA
Summary of the method: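 Pooled human liver microsomes (30 donors), 0.5 or 10 µg, with alamethicin at 5% of total protein. Incubated with 50 mM phosphate pH 7.4, 10 mM MgCl₂, 5 mM UDPGA and 10% DMSO for 15–60 min at 37°C. Each glucuronide regioisomer quantified by HPLC, in triplicate, with substrate consumption at or below 10%.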

[2] = biological target: T1, UDP-glucuronosyltransferase 2B15 (Homo sapiens, UniProt P54855); assay: Drug metabolism assessed as recombinant human C-terminal […]-mediated 17-epiestriol-3-glucuronide formation at 200 uM after 15 to 60 mins by HPLC analysis in presence of UDPGA; settings: recombinant enzyme
T1 sequence (P54855 whole entry): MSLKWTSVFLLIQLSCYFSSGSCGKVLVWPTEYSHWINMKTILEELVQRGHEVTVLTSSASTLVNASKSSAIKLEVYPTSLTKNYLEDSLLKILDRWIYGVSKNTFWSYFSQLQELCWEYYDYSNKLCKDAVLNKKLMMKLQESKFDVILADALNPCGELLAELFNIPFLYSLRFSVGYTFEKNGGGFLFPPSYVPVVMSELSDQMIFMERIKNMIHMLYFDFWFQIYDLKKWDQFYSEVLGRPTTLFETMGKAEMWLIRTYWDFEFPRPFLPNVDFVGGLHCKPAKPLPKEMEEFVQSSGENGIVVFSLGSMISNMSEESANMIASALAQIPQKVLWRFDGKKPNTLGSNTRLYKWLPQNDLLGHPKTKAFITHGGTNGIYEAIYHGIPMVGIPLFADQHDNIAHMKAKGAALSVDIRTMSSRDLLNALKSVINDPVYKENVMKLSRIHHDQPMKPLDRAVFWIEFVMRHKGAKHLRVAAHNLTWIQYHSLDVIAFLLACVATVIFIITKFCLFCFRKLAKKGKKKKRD

[3] = biological target: T2, UDP-glucuronosyltransferase 2A1 (Homo sapiens, UniProt P0DTE4); assay: Drug metabolism assessed as recombinant human C-terminal His-tagged UGT2A1-mediated 17-epiestriol-16-glucuronide formation at 200 uM after 15 to 60 mins by HPLC analysis in presence of UDPGA; settings: recombinant enzyme
T2 sequence (P0DTE4 whole entry): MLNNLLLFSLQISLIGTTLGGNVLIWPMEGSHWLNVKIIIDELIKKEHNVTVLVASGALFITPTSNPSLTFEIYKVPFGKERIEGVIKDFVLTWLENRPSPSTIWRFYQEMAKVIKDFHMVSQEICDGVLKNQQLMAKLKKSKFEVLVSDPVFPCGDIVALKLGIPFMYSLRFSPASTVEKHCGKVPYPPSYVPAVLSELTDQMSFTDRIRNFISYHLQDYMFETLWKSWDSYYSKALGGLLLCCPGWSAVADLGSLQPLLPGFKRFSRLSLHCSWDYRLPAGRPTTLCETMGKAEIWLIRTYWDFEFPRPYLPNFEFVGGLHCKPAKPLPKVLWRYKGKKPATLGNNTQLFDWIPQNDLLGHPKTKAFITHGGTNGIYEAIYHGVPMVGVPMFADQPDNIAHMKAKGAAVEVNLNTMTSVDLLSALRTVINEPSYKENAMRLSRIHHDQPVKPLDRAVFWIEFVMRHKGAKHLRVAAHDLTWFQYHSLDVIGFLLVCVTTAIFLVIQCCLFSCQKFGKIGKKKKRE
Summary of the method: (§1)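 Screening at a single substrate concentration of 200 μM, in triplicate. The reaction used 5 or 50 µg of UGT-enriched insect cell membranes in 50 mM phosphate pH 7.4 with 10 mM MgCl₂ and 5 mM UDPGA, 10% final DMSO. Incubation was 15–60 min at 37°C. Perchloric acid stopped the reaction and supernatants were analysed by HPLC. Controls lacked UDPGA. Rates were normalized to relative UGT expression level.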

[4] = biological target: T3, UDP-glucuronosyltransferase 1A1 (Homo sapiens, UniProt P22309); assay: Drug metabolism assessed as recombinant human C-terminal His-tagged UGT1A1-mediated 16-epiestriol-3-glucuronide formation after 15 to 60 mins by Michaelis-Menten equation analysis in presence of UDPGA; settings: recombinant enzyme
T3 sequence (P22309 whole entry): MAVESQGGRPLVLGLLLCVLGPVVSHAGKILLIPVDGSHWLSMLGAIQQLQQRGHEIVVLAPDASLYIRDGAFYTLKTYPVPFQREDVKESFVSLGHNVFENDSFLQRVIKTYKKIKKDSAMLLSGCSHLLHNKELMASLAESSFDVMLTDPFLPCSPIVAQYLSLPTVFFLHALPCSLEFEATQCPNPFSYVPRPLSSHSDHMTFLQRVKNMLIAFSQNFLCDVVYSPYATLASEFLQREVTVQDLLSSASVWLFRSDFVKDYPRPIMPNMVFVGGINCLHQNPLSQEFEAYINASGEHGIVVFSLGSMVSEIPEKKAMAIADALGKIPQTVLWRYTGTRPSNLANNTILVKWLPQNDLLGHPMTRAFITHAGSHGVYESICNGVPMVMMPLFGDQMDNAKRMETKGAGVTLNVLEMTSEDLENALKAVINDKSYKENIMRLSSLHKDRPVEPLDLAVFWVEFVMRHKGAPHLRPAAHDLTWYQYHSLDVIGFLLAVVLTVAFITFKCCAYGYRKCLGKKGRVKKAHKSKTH

[5] = biological target: T1, UDP-glucuronosyltransferase 2B15; assay: Drug metabolism assessed as recombinant human C-terminal […]-mediated 16-epiestriol-3-glucuronide formation after 15 to 60 mins by Michaelis-Menten equation analysis in presence of UDPGA; settings: recombinant enzyme
[6] = biological target: T4, UDP-glucuronosyltransferase 1A8 (Homo sapiens, UniProt Q9HAW9); assay: Drug metabolism assessed as recombinant human C-terminal His-tagged UGT1A8-mediated estradiol-3-glucuronide formation at 200 uM after 15 to 60 mins by HPLC analysis in presence of UDPGA; settings: recombinant enzyme; summary of the method: as §1
T4 sequence (Q9HAW9 whole entry): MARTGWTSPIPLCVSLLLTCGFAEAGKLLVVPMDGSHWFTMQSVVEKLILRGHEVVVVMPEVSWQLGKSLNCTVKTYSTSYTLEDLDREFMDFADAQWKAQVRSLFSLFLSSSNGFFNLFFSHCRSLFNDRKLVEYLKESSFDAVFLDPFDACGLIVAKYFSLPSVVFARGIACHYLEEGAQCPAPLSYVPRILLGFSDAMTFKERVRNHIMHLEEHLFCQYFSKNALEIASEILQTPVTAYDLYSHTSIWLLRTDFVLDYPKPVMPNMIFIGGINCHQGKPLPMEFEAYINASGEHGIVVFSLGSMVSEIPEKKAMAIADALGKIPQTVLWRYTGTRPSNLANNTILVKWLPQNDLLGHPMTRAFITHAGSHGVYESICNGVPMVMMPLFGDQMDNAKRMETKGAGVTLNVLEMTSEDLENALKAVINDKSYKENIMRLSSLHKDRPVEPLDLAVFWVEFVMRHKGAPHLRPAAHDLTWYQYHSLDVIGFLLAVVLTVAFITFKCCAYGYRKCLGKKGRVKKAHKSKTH

[7] = biological target: T2, UDP-glucuronosyltransferase 2A1; assay: Drug metabolism assessed as recombinant human C-terminal His-tagged UGT2A1-mediated estradiol-3-glucuronide/estradiol-17-glucuronide formation at 200 uM after 15 to 60 mins by HPLC analysis in presence of UDPGA; settings: recombinant enzyme; summary of the method: as §1

How did the Km [1] turn out when `C[C@]12CC[C@@H]3c4ccc(O)cc4CC[C@H]3[C@@H]1C[C@@H](O)[C@H]2O` was run?
Its Km is 21 µM.

And the Vmax [1]?
Its Vmax is 5425 pmol/min/mg.

And the Drug metabolism [2]?
The Drug metabolism was “metabolite_detected”.

What about the Drug metabolism [3] of the same compound?
Its Drug metabolism is “metabolite_detected”.

What does the source list for `C[C@]12CC[C@@H]3c4ccc(O)cc4CC[C@H]3[C@@H]1C[C@H](O)[C@@H]2O` [EPIESTRIOL]?
Drug metabolism [4]: 0.5 pmol/min/mg; Drug metabolism [5]: 0.5 pmol/min/mg

Which results are given for `C[C@]12CC[C@@H]3c4ccc(O)cc4CC[C@H]3[C@@H]1CC[C@@H]2O` [ESTRADIOL]?
Drug metabolism [6]: metabolite_detected; Drug metabolism [7]: metabolite_detected
